“And” between values parts separate entries of the source, which are not always exact repeats. Identical values can stand only once. Like-named read-outs stand apart in the source and are kept apart here.
Legend:
[1] = test system: sheep cardiac ryanodine receptor (RyR) channel; assay type: biochemical
Method in brief: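 CHAPS-solubilized RyR from sheep ventricular heavy SR (30/40% sucrose interface) was reconstituted into liposomes and fused into phosphatidylethanolamine/n-decane bilayers. Both chambers held 610 mM K+, 20 mM HEPES pH 7.4 and 10 μM contaminant Ca2+, with 100 μM EMD 41000 cis. Single channels only, at 21 ± 2°C. Ryanoid added cytosolically; steady-state runs ≥6 min at +40 mV. Pmod = modified/(modified+unmodified) time; single-site nonlinear regression; mean ± SEM.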

[2] = test system: sheep cardiac ryanodine receptor (RyR) channel; conditions: ref Tinker et al., 1996, cited from earlier work
[3] = +40 mV, 500 nM cytosolic, 20 min recording, single exponential fit

Molecule: 21-amino-9α-hydroxy-ryanodine
- mean P o ± SEM in unmodified periods ([1]; 50 nM ryanoid, +40 mV, n = 5): 0.62 ± 0.15
- mean P o ± SEM in unmodified periods ([1]; 100 nM ryanoid, +40 mV, n = 5): 0.71 ± 0.16
- mean P o ± SEM in unmodified periods ([1]; 300 nM ryanoid, +40 mV, n = 5): 0.70 ± 0.16
- modification of channel function, luminal addition ([1]; 500 nM at the luminal face, +60 or −60 mV, n = 6): no modification of gating or conductance
- total valency / total voltage dependence (z on + z off) ([1]; 500 nM cytosolic): 1.98 and 2
- interaction with the channel at −60 mV ([1]; 500 nM cytosolic, −60 mV): no discernible modified-conductance events
- mean P o ± SEM in unmodified periods ([1]; 500 nM ryanoid, +40 mV, n = 5): 0.56 ± 0.16
- k on, intercept of regression line vs P o ([1]; 700 nM cytosolic, +40 mV): 0.02 ± 0.02 s⁻¹
- k on, slope vs P o ([1]; 700 nM cytosolic, +40 mV, range P o = 0–1): 0.97 ± 0.05 s⁻¹
- mean P o ± SEM in unmodified periods ([1]; 700 nM ryanoid, +40 mV, n = 4): 0.73 ± 0.15
- mean P o ± SEM in unmodified periods ([1]; 900 nM ryanoid, +40 mV, n = 4): 0.73 ± 0.15
- mean dwell time in the modified state (τmod) [1, 3]: 4.21 s
- mean dwell time in the unmodified state (τunmod) [1, 3]: 0.95 s
- K d from P mod vs concentration ([1]; +40 mV, 50-900 nM cytosolic, single-site binding scheme, nonlinear regression): 105 nM
- apparent rate constant for dissociation, mean value ([1]; +40 mV, independent of concentration): 0.24 ± 0.01 s⁻¹
- z, voltage dependence of occurrence of the modified state ([1]; Boltzmann fit of P mod vs holding potential, 500 nM cytosolic): 2.16
- Hill slope ([1]; P mod vs concentration, +40 mV): 0.99
- slope of ln(rate constant) vs ln(concentration) ([1]; association, +40 mV): 0.975
- modified conductance ([1]; cursors at center of noise, 610 mM K+, SEM, n = 14): 354 ± 6 pS
- mean fractional conductance ± SEM ([1]; holding potential 20 mV, n = 10): 0.438 ± 0.004
- mean fractional conductance ± SEM ([1]; holding potential 40 mV, n = 10): 0.440 ± 0.003
- mean fractional conductance ± SEM ([1]; holding potential 60 mV, n = 10): 0.462 ± 0.003
- mean P o ± SEM in unmodified periods ([1]; holding potential +20 mV, 500 nM ryanoid, n = 7): 0.65 ± 0.09
- mean P o ± SEM in unmodified periods ([1]; holding potential +40 mV, 500 nM ryanoid, n = 7): 0.69 ± 0.09
- mean P o ± SEM in unmodified periods ([1]; holding potential +60 mV, 500 nM ryanoid, n = 7): 0.45 ± 0.06
- mean P o ± SEM in unmodified periods ([1]; holding potential −20 mV, 500 nM ryanoid, n = 6): 0.62 ± 0.15
- mean fractional conductance ± SEM ([1]; holding potential −20 mV, n = 10): 0.437 ± 0.005
- mean P o ± SEM in unmodified periods ([1]; holding potential −40 mV, 500 nM ryanoid, n = 5): 0.73 ± 0.13
- mean fractional conductance ± SEM ([1]; holding potential −40 mV, n = 6): 0.442 ± 0.002
- mean P o ± SEM in unmodified periods ([1]; holding potential −60 mV, 500 nM ryanoid, n = 5): 0.78 ± 0.17
- fractional conductance ([1]; modified conductance as proportion of unmodified conductance (813 pS)): 0.44
- Kd ([1]; read-out: apparent K d derived from the rate constants, +40 mV): 111 nM
- z off ([1]; slope of ln(K off) vs holding potential, 500 nM cytosolic): 0.87
- z on ([1]; slope of ln(K on) vs holding potential, 500 nM cytosolic): 1.11

Molecule: CC(C)[C@@]1(O)[C@@H](O)[C@@]2(O)[C@@]3(C)C[C@]4(O)O[C@@]5([C@H](O)[C@@H](C)CC[C@]35O)[C@@]2(O)[C@]14C [ryanodol]
- voltage dependence of channel modification ([2]; +60 vs −60 mV): more likely to occur and are longer lasting at a holding potential of +60 than −60 mV
- amplitude of reduced conductance state, of the normal unmodified conductance [2]: ~70%

From publication PMC2229406 (The Journal of General Physiology, 1998)
